Screens as filed in PubChem.
Most compounds without a hit are left out; they make up all but 2.3% or so of the library.
TAAR1 agonist – agonists of human TAAR1; Q96RJ0; actives 0.99% (n = 360,000); AID 624467; activation, % at 3 µM; CHO RD-HGA16 TAAR1, Fluo-8 calcium fluorescence; vehicle wells 0%, saturating PEA agonist 100%;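 active = activation above the mean activation of all test compounds in the run plus 3 SD, cut at about 38% in these data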
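System: CHO RD-HGA16 cells carrying human TAAR1 plus Gα16; Incubation: 17-24 h seeding, 75 min 37 °C dye, 30 min RT; Measured by: Fluo-8 fluorescence, 5 s baseline then 140 s kinetic read; Control set: DMSO and PEA EC100; Replication: single well for each compound.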
TAAR1 antag – human TAAR1 antagonism; Q96RJ0; CHO RD-HGA16 TAAR1, Fluo-8 calcium fluorescence, antagonist; inhibition, % at 3 µM; actives 1.5% (n = 360,000);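 active = inhibition above a per-plate cutoff, the mean inhibition of test compounds on that plate plus 3 SD, cut at about 49% in these data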;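 also: 0% = DMSO plus EC80 beta-PEA response and 100% = DMSO alone without agonist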
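Test system: RD-HGA16 CHO cells with stable hTAAR1 and Gα16 / Probe or stimulus: EC80 β-phenethylamine stimulus / Times: seeding 17-24 h prior, 75-min 37 °C, 30-min RT dye loading / Detection: Fluo-8 calcium-sensitive fluorescence / Read-out basis: % inhibition scaled between DMSO and EC80 PEA controls / Repeats: singlicate, one well per test compound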
V1aR counter – V1a receptor agonism, counter-screen for OXTR agonists; CHO-V1R cells, Fluo-8 calcium fluorescence, agonist mode; 0% DMSO, 100% 3 nM vasopressin; AID 2797; activation, % at 3 µM; P37288; actives 0.25% (n = 320,000);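 active = activation above the mean activation of all tested compounds plus 3 SD, per screening run, cut at about 20% in these data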;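 also: signal is peak over basal fluorescence ratio across a 100 second FLIPR read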
Target sequence (P37288 whole entry, looked up): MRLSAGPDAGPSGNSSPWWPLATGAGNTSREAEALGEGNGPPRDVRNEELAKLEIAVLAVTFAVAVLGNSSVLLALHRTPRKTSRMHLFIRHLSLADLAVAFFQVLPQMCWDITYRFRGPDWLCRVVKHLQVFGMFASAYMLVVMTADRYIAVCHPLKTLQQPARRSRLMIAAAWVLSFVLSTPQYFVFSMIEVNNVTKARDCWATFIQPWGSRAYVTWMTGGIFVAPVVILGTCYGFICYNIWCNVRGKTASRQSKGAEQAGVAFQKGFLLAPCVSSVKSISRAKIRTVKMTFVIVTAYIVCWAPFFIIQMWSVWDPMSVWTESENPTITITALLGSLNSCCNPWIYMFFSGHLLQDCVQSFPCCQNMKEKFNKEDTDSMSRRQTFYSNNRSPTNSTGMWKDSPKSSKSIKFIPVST
OXTR ag – human OXTR agonism. CHO-OTR cells, Fluo-8 calcium fluorescence; normalized: DMSO 0%, oxytocin 100%. activation, % at 3 µM. AID 2435. actives 0.32% (n = 320,000). P30559;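 active = activation above the mean of all tested compounds plus 3 SD, cutoff set per screening run, cut at about 20% in these data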;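 also: peak over basal fluorescence ratio from a 100 s FLIPR kinetic read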
OXTR potentiate – potentiators of human oxytocin receptor; P30559; CHO-OTR cells, Fluo-8 calcium fluorescence, potentiator mode; 0% = oxytocin EC15, 100% = EC100; activation, % at 3 µM; actives 0.061% (n = 320,000);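 active = activation above that plate's cutoff, the mean activation of tested compounds plus 3 SD, cut at about 6.6% in these data, passing the limit was not always enough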;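 also: 100% uses oxytocin at 75 nM as the full agonist control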
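Measured by – Fluo-8 calcium dye fluorescence · Test system – human OTR in CHO cells · Dosing – one concentration, 3.0 µM compound · Controls – EC15 oxytocin alone as 0%, 75 nM oxytocin as 100% · Evaluation – normalized max/min fluorescence ratio, % activation · Timing – 6 min pre-incubation, 100 s read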
TAAR1 nonsel count – counter-screen for TAAR1 antagonists: nonselective antagonists | inhibition, % at 3 µM | actives 77% (n = 2,400) | shares compounds with TAAR1 antag | AID 651780 | counterscreen cell line, calcium fluorescence, antagonist mode; in the data active = inhibition above about 22%;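 also: CHO-Ga16 host cells stimulated with ATP at an EC80 level; 0% = agonist EC80 plus vehicle and 100% = vehicle without agonist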
TAAR1 ant conf – confirmation of human TAAR1 antagonists | shares compounds with TAAR1 antag | TAAR1-expressing cells, fluorescence antagonist read-out | inhibition, % at 3 µM | actives 40% (n = 2,400) | AID 651785; in the data active = inhibition above about 49%;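 also: CHO-Ga16 host cells challenged with agonist PEA near its EC80; 0% = agonist at EC80 plus vehicle and 100% = vehicle with no agonist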
Ga16 nonsel ag – nonselective Ga16 agonism, counter-screen; shares compounds with TAAR1 antag; Ga16-expressing cells, calcium fluorescence, agonist counterscreen; activation, % at 3 µM; actives 18% (n = 2,400); AID 651953; in the data active = activation above about 12%;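 also: 0% = vehicle wells and 100% = saturating stimulus response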
TAAR1 ag counter – TAAR1 agonism, antagonist counter-screen. shares compounds with TAAR1 antag. hTAAR1 cell line, fluorescence activation, agonist mode. activation, % at 3 µM. actives 2% (n = 2,400). AID 651955; in the data active = activation above about 37%;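 also: CHO cells stably expressing TAAR1 with calcium dye readout; 0% = DMSO vehicle and 100% = full agonist response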
Numbers without * were called inactive; . = no result shown.

SMILES	TAAR1 agonist	TAAR1 antag	V1aR counter	OXTR ag	OXTR potentiate	TAAR1 nonsel count	TAAR1 ant conf	Ga16 nonsel ag	TAAR1 ag counter
C=CC[C@@H](CC(=O)N(CCO)Cc1ccccc1)C(=O)NC[C@@H](OC(=O)[C@@H](CC=C)CC(=O)OC(C)(C)C)c1ccccc1	17	59*	0	-2	-7	29*	39	8	10
CC(C)COc1ccc(C(=O)NNC(=O)c2ccc(=O)[nH]c2)cc1	-5	103*	1	0	-7	-3	4	0	-3
CCOc1cc(/C=N/NC(=O)c2cc(C3CC3)[nH]n2)ccc1O	8	15	0	0	1	.	.	.	.
O=C(Nc1ccccc1)c1cccc(N2C(=O)C3C4CC(C(Br)C4Br)C3C2=O)c1 (stereo not given)	24	72*	7	7	-10	38*	64*	19*	22
Cc1ccc(S(=O)(=O)N(C)C)cc1NC(=O)COC(=O)CCC1CCCCC1	4	9	3	2	-18	.	.	.	.
COC(=O)c1cccc(NC(=O)c2ccc(S(=O)(=O)N(C)c3ccccc3OC)cc2)c1	13	70*	.	.	.	32*	41	7	5
NC(=O)c1ccsc1NC(=O)COC(=O)Cc1c[nH]c2ccccc12	18	66*	11	12	-21	47*	56*	17*	16
O=C(NCc1ccccn1)C(=O)NCC(c1ccco1)N1CCN(c2ccc(F)cc2)CC1 (stereo not given)	2	-1	6	4	0	.	.	.	.
CN(C)S(=O)(=O)c1cc(NC(=O)CNCCN2CCOCC2)ccc1Cl	0	105*	0	0	-3	8	-3	3	5
O=C(CSc1nnc(CNC(=O)c2ccc(F)cc2)o1)NCc1ccccc1	0	1	0	0	0	.	.	.	.
COc1ccc(N2CCN(C(=O)c3cc(-c4cc(OC)ccc4OC)nc4ccccc34)CC2)cc1	10	60*	0	-1	-9	27*	49*	11	15
CCCCNc1c(-c2cccc(-c3cc(C(C)=O)cs3)c2)nc2cc(C)ccn12	14	78*	0	-2	-10	31*	53*	11	10
C=CC[C@@H](CC(=O)N(CCO)Cc1ccccc1)C(=O)NC[C@H](OC(=O)[C@@H](CC=C)Cc1ccc(F)cc1)c1ccccc1	20	89*	4	3	-9	36*	63*	9	10
COC(=O)c1cc(=O)n(CCc2ccccc2F)c(=Nc2ccc(F)c(Cl)c2)s1	0	-33	0	2	-4	.	.	.	.
COc1ccc(-n2nc(C(=O)NCC(=O)N3CCCCCC3)c3ccccc3c2=O)cc1OC	7	6	0	-1	-7	.	.	.	.
C/C(=N\Nc1cc(C)nc(-c2ccccc2O)n1)c1ccccc1O	6	59*	-1	0	-2	30*	43	7	3
Cc1ccc2nc(-c3ccc(C#N)cc3)c(Cc3cccc(F)c3)n2c1	0	14	.	.	.	.	.	.	.
CCN(CC)S(=O)(=O)c1ccc(NC(=O)c2cc(-c3ccccc3)nc3ccccc23)cc1	3	54*	0	0	-10	27*	35	8	-2
CCOP(=O)(OCC)C(Nc1cccc([N+](=O)[O-])c1)c1ccc(N(C)C)cc1 (stereo not given)	-1	-25	-1	-2	-7	.	.	.	.
O=C1CCN(Cc2ccccc2)CCN1CCOc1ccccc1	3	1	0	2	-5	.	.	.	.
